Experimental data reported in article PMC11253873 (RSC Medicinal Chemistry, 2024).
Converted amounts (≈) assume the structure as drawn. “And” between values parts separate entries of the source, which are not always exact repeats. Identical values can stand only once.

Assays:
[1] = test system: Mtb H37Rv; assay: microbe, parasite or virus in culture; format: cell-based, Mycobacterium tuberculosis; conditions: Mycobacterium tuberculosis, H37RV, 336 h, read-out: Mtb MIC
[2] = test system: had1 mutant Pf strain (E1-C12); assay: Growth inhibition of fosmidomycin-resistant had1 mutant P. falciparum; format: cell-based, Plasmodium falciparum; conditions: had1 mutant versus wild type 3D7
Outline: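 Asynchronous cultures of wild-type 3D7 and fosmidomycin-resistant had1 strain E1-C12 are kept at 2% hematocrit in supplemented RPMI-1640 with 0.5% Albumax, under 5% O2/5% CO2/90% N2 at 37 °C. Parasites are diluted to 0.5% parasitemia and exposed to 1.2 nM–492.4 μM test compound from the start. After 3 days, DNA is read with PicoGreen (ex 485/em 528 nm). IC50 comes from a 4-parameter nonlinear fit. Technical duplicates, biological triplicate.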

[3] = test system: HepG2 cells; assay: HepG2 cell inhibition; format: cell-based; conditions: Homo sapiens, HepG2, 24 h, read-out: HepG2 IC50
[4] = test system: MEP pathway in P. falciparum parasites; assay: IPP rescue of inhibitor-treated P. falciparum; format: cell-based, Plasmodium falciparum; conditions: 125 μM IPP added to media
Outline: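 The rescue format is the standard 3-day growth assay with 125 μM IPP present throughout. Parasites are at 0.5% parasitemia and 2% hematocrit in supplemented RPMI-1640/Albumax, under 5% O2/5% CO2/90% N2 at 37 °C, with 1.2 nM–492.4 μM test compound. Growth is measured as PicoGreen DNA fluorescence and fitted to a 4-parameter dose–response curve. Technical duplicates, biological triplicate.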

`COc1ccc(C(C)ON(CCC(c2ccc(Cl)c(Cl)c2)P(=O)(OCOC(=O)C(C)(C)C)OCOC(=O)C(C)(C)C)C(C)=O)cc1` (stereo not shown) [Compound 7l, ({[1-(3,4-Dichlorophenyl)-3-{N-[1-(4-methoxyphenyl)ethoxy]acetamido}propyl]({[(2,2-dimethylpropanoyl)oxy]methoxy})phosphoryl}oxy)methyl 2,2-dimethylpropanoate] was tested. Which MIC [1] did it give?
Its MIC is 4.6 µg/mL (≈ 6.53 µM).

And the “cross resistance of fosmidomycin-resistant had1 mutant Pf strain” value [2]?
The value was “displayed increased resistance”.

And the IC50 [3]?
The IC50 was > 100 µg/mL and > 140 µM.

And the “IPP rescue of growth of drug-treated P. falciparum parasites” value [4]?
The value was “rescues the growth”.
